In ChEMBL document CHEMBL1909579, “New bioactive macrocyclic diterpenoids from Jatropha multifida” (Bioorg Med Chem Lett, 2011):
In brackets after ≈: the same amount, converted by molar mass.

Columns and labels:
[1] = Cytotoxicity against human MDA231 cells by MTT assay; format: functional, cell-based; conditions: MDA-MB-231
Method in brief: (§1)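 MTT read-out following Mosmann's method; IC50 for each cell line derived from four individual observations.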

[2] = system: HeLa; assay: Cytotoxicity against human HeLa cells by MTT assay; format: functional, cell-based; method in brief: as §1
[3] = system: Staphylococcus aureus; assay: Antimicrobial activity against Staphylococcus aureus MLS16 MTCC 96 by microtiter broth dilution method; format: functional; conditions: MLS16 MTCC 2940, in the assay text read “MTCC 2940” for “MTCC 96”
Method in brief: (§2)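 MIC determined by microtiter broth dilution, with neomycin as the reference control; each organism's value derived from four individual observations.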

[4] = system: Staphylococcus aureus; assay: Antimicrobial activity against Staphylococcus aureus MTCC 96 by microtiter broth dilution method; format: functional; method in brief: as §2
[5] = system: MCF7; assay: Cytotoxicity against human MCF7 cells by MTT assay; format: functional, cell-based
Method in brief: (§3)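 MTT assay following Mosmann's method. Each IC50 was derived from four individual observations for each cell line.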

[6] = system: Bacillus subtilis; assay: Antimicrobial activity against Bacillus subtilis MTCC 121 by microtiter broth dilution method; format: functional; method in brief: as §2
[7] = Cytotoxicity against mouse Neuro2a cells by MTT assay; format: functional, cell-based; conditions: N2a; method in brief: as §3
[8] = system: A549; assay: Cytotoxicity against human A549 cells by MTT assay; format: functional, cell-based; method in brief: as §1
[9] = system: Escherichia coli; assay: Antimicrobial activity against Escherichia coli MTCC 739 by microtiter broth dilution method; format: functional; method in brief: as §2
[10] = system: Raoultella planticola; assay: Antimicrobial activity against Klebsiella planticola MTCC 530 by microtiter broth dilution method; format: functional; method in brief: as §2
[11] = system: Pseudomonas aeruginosa; assay: Antimicrobial activity against Pseudomonas aeruginosa MTCC 2453 by microtiter broth dilution method; format: functional; method in brief: as §2

MIC [6] [µg/mL] | MIC [9] [µg/mL] | MIC [11] [µg/mL] | Structure (SMILES) | IC50 [1] [µM] | IC50 [2] [µM] | MIC [3] [µg/mL] | MIC [4] [µg/mL] | IC50 [5] [µM] | IC50 [7] [µM] | IC50 [8] [µM] | MIC [10] [µg/mL]
 |  |  | COc1cccc2c1C(=O)c1c(O)c3c(c(O)c1C2=O)C[C@@](O)(C(=O)CO)C[C@@H]3O[C@H]1C[C@H](N)[C@H](O)[C@H](C)O1 [DOXORUBICIN] | < 1 | < 1 |  |  |  |  |  | 
4.68 (≈ 13.9 µM) | 4.68 (≈ 13.9 µM) | 9.37 (≈ 27.8 µM) | C[C@H]1C[C@@H]2[C@H](CC[C@](C)(O)/C=C3\[C@H](O)[C@@H](C)C[C@@]3(O)C1=O)C2(C)C [MULTIFIDANOL] | 7.04 | 15.4 | 18.8 (≈ 55.7 µM) | 18.8 (≈ 55.7 µM) | 6.39 | 6.35 | 6.27 | 9.37 (≈ 27.8 µM)
 |  |  | CC1=C[C@@]2(O)C(=O)[C@@H](C)C[C@@H]3[C@H](CC[C@](C)(O)/C=C/2[C@@H]1O)C3(C)C [MULTIFIDENOL] | 5.39 | 7.56 | 4.68 (≈ 14 µM) | 4.68 (≈ 14 µM) | 8.57 | 5.6 | 12.5 | 
